Source: ChEMBL document CHEMBL3425469, “Discovery of imidazo[2,1-b]thiazole HCV NS4B inhibitors exhibiting synergistic effect with other direct-acting antiviral agents” (J Med Chem, 2015)

Key:
Hepatitis C virus [1] = assay: Antiviral activity against Hepatitis C virus genotype 1b harboring Y448H NS5B (palm) mutation transfected in human HuH7 cells after 72 hrs by luciferase assay; assay type: functional, cell-based, Hepacivirus hominis; details: Huh-7, 72 h
Method in brief: (§1)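 Huh-7 cells were transiently electroporated with genotype 1b replicon RNA carrying the specified mutation and plated at 10000 cells/well. Compounds were added at 0.5% DMSO final for 72 h at 37°C. Read-out was Bright-Glo luciferase. EC50 is the mean of two independent runs within 2-fold of each other. A reference drug EC50 was measured alongside each mutant replicon to validate it.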

Hepatitis C virus [2] = assay: Antiviral activity against Hepatitis C virus genotype 1b harboring P495A NS5B (thumb 1) mutation transfected in human HuH7 cells after 72 hrs by luciferase assay; assay type: functional, cell-based, Hepacivirus hominis; details: Huh-7, 72 h; method in brief: as §1
Hepatitis C virus [3] = assay: Antiviral activity against Hepatitis C virus genotype 1b Con 1 infected in human HuH7 cells at 10 nM after 72 hrs by luciferase assay in presence of 120 nM sofobuvir; assay type: functional, Hepacivirus hominis, Huh-7
Method in brief: (§2)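 Stable Con1 GT1b bicistronic luciferase replicon in Huh-7 cells, 8000 cells/well. Test compound and a marketed DAA or clemizole added alone or together at varied concentrations, 0.5% DMSO final. 72 h at 37°C, then luciferase read with Bright-Glo. Inhibition expressed as % of untreated control, with cytotoxicity run in parallel. CI and DRI derived by the Chou–Talalay median-effect method.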

Hepatitis C virus [4] = assay: Antiviral activity against Hepatitis C virus genotype 1b Con 1 infected in human HuH7 cells at 160 nM after 72 hrs by luciferase assay in presence of 30 nM sofobuvir; assay type: functional, Hepacivirus hominis, Huh-7; method in brief: as §2
Hepatitis C virus [5] = assay: Antiviral activity against Hepatitis C virus genotype 1b Con 1 infected in human HuH7 cells at 10 nM after 72 hrs by luciferase assay in presence of 5 uM clemizole; assay type: functional, Hepacivirus hominis, Huh-7; method in brief: as §2
Hepatitis C virus [6] = assay: Antiviral activity against Hepatitis C virus genotype 1b Con 1 infected in human HuH7 cells at 2.5 nM after 72 hrs by luciferase assay in presence of 0.16 nM daclatasvir; assay type: functional, Hepacivirus hominis, Huh-7; method in brief: as §2
Hepatitis C virus [7] = assay: Antiviral activity against Hepatitis C virus genotype 1b Con 1 infected in human HuH7 cells at 160 nM after 72 hrs by luciferase assay in presence of 5 uM clemizole; assay type: functional, Hepacivirus hominis, Huh-7; method in brief: as §2
Hepatitis C virus [8] = assay: Antiviral activity against Hepatitis C virus genotype 1b Con 1 infected in human HuH7 cells at 40 nM after 72 hrs by luciferase assay in presence of 60 nM sofobuvir; assay type: functional, Hepacivirus hominis, Huh-7
Method in brief: (§3)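 Huh-7 cells stably carrying a GT1b Con1 bicistronic luciferase replicon, seeded at 8000 cells/well. The test compound and the partner DAA are dosed orthogonally at various concentrations, final 0.5% DMSO, then incubated 72 h at 37°C. Bright-Glo luciferase read-out gives replicon inhibition as % of untreated control. Cytotoxicity is checked in parallel by CellTiter-Fluor. CI and DRI are derived by the Chou–Talalay median-effect method.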

Hepatitis C virus [9] = assay: Antiviral activity against Hepatitis C virus genotype 1b Con 1 infected in human HuH7 cells at 2.5 nM after 72 hrs by luciferase assay in presence of 24 nM simeprevir; assay type: functional, Hepacivirus hominis, Huh-7; method in brief: as §2
Hepatitis C virus [10] = assay: Antiviral activity against Hepatitis C virus genotype 1b Con 1 infected in human HuH7 cells at 2.5 nM after 72 hrs by luciferase assay in presence of 120 nM sofobuvir; assay type: functional, Hepacivirus hominis, Huh-7; method in brief: as §2
Hepatitis C virus [11] = assay: Antiviral activity against Hepatitis C virus genotype 1b Con 1 infected in human HuH7 cells at 40 nM after 72 hrs by luciferase assay in presence of 140 nM sofobuvir; assay type: functional, Hepacivirus hominis, Huh-7; method in brief: as §3
Hepatitis C virus [12] = assay: Antiviral activity against Hepatitis C virus genotype 1b Con 1 infected in human HuH7 cells at 5 nM after 72 hrs by luciferase assay in presence of 7.5 uM clemizole; assay type: functional, Hepacivirus hominis, Huh-7; method in brief: as §3
Hepatitis C virus [13] = assay: Antiviral activity against Hepatitis C virus genotype 1b Con 1 infected in human HuH7 cells at 2.5 nM after 72 hrs by luciferase assay in presence of 0.02 nM daclatasvir; assay type: functional, Hepacivirus hominis, Huh-7; method in brief: as §2
Hepatitis C virus [14] = assay: Antiviral activity against Hepatitis C virus genotype 1b Con 1 infected in human HuH7 cells at 80 nM after 72 hrs by luciferase assay in presence of 15 uM clemizole; assay type: functional, Hepacivirus hominis, Huh-7; method in brief: as §3
Hepatitis C virus [15] = assay: Antiviral activity against Hepatitis C virus genotype 1b Con 1 infected in human HuH7 cells at 5 nM after 72 hrs by luciferase assay in presence of 240 nM sofobuvir; assay type: functional, Hepacivirus hominis, Huh-7; method in brief: as §3
Hepatitis C virus [16] = assay: Antiviral activity against Hepatitis C virus genotype 1b Con 1 infected in human HuH7 cells at 2.5 nM after 72 hrs by luciferase assay in presence of 5 uM clemizole; assay type: functional, Hepacivirus hominis, Huh-7; method in brief: as §2
Hepatitis C virus [17] = assay: Antiviral activity against Hepatitis C virus genotype 1b harboring Y93H NS5A mutation transfected in human HuH7 cells after 72 hrs by luciferase assay; assay type: functional, cell-based, Hepacivirus hominis; details: Huh-7, 72 h; method in brief: as §1
Hepatitis C virus [18] = assay: Antiviral activity against Hepatitis C virus genotype 1b Con 1 infected in human HuH7 cells at 5 nM after 72 hrs by luciferase assay in presence of 24 nM simeprevir; assay type: functional, Hepacivirus hominis, Huh-7; method in brief: as §3
Hepatitis C virus [19] = assay: Antiviral activity against Hepatitis C virus genotype 1b Con 1 infected in human HuH7 cells at 5 nM after 72 hrs by luciferase assay in presence of 0.16 nM daclatasvir; assay type: functional, Hepacivirus hominis, Huh-7; method in brief: as §3
Hepatitis C virus [20] = assay: Antiviral activity against Hepatitis C virus genotype 1b Con 1 infected in human HuH7 cells at 10 nM after 72 hrs by luciferase assay in presence of 20 uM clemizole; assay type: functional, Hepacivirus hominis, Huh-7; method in brief: as §2
Hepatitis C virus [21] = assay: Antiviral activity against Hepatitis C virus genotype 1b Con 1 infected in human HuH7 cells at 5 nM after 72 hrs by luciferase assay in presence of 120 nM sofobuvir; assay type: functional, Hepacivirus hominis, Huh-7; method in brief: as §3
Hepatitis C virus [22] = assay: Antiviral activity against Hepatitis C virus genotype 1b Con1 infected in human HuH7 cells after 72 hrs by luciferase assay; assay type: functional, cell-based, Hepacivirus hominis; details: genotype 1b Con 1, Huh-7, 72 h
Method in brief: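 Huh-7 cells stably carrying a genotype 1b Con1 bicistronic luciferase replicon, seeded at 8000 cells/well. Compounds were added at 0.5% DMSO final and incubated at 37°C for 72 h. Read-out was Bright-Glo luciferase, with cell proliferation measured by CellTiter-Fluor. EC50 is the mean of at least two independent runs. Some values are given as percent inhibition at 10 µM.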

Hepatitis C virus [23] = assay: Antiviral activity against Hepatitis C virus genotype 1b Con 1 infected in human HuH7 cells at 40 nM after 72 hrs by luciferase assay in presence of 20 uM clemizole; assay type: functional, Hepacivirus hominis, Huh-7; method in brief: as §3
Hepatitis C virus [24] = assay: Antiviral activity against Hepatitis C virus genotype 1b Con 1 infected in human HuH7 cells at 80 nM after 72 hrs by luciferase assay in presence of 10 uM clemizole; assay type: functional, Hepacivirus hominis, Huh-7; method in brief: as §3
Hepatitis C virus [25] = assay: Antiviral activity against Hepatitis C virus genotype 1b Con 1 infected in human HuH7 cells at 10 nM after 72 hrs by luciferase assay in presence of 7.5 uM clemizole; assay type: functional, Hepacivirus hominis, Huh-7; method in brief: as §2
Hepatitis C virus [26] = assay: Antiviral activity against Hepatitis C virus genotype 1b Con 1 infected in human HuH7 cells at 10 nM after 72 hrs by luciferase assay in presence of 10 uM clemizole; assay type: functional, Hepacivirus hominis, Huh-7; method in brief: as §2
Hepatitis C virus [27] = assay: Antiviral activity against Hepatitis C virus genotype 1b Con 1 infected in human HuH7 cells at 40 nM after 72 hrs by luciferase assay in presence of 12 nM simeprevir; assay type: functional, Hepacivirus hominis, Huh-7; method in brief: as §3
Hepatitis C virus [28] = assay: Antiviral activity against Hepatitis C virus genotype 1b Con 1 infected in human HuH7 cells at 20 nM after 72 hrs by luciferase assay in presence of 12 nM simeprevir; assay type: functional, Hepacivirus hominis, Huh-7; method in brief: as §2
Hepatitis C virus [29] = assay: Antiviral activity against Hepatitis C virus genotype 1b harboring F98C mutation transfected in human HuH7 cells after 72 hrs by luciferase assay; assay type: functional, cell-based, Hepacivirus hominis; details: Huh-7, 72 h; method in brief: as §1

SMILES: O=C(c1nc2scc(C3CC3)n2c1Cl)N1CCN(C2CCCC2)C(=O)C1
- EC50 (Hepatitis C virus [1]): 8 nM
- EC50 (Hepatitis C virus [2]): 10 nM
- CI (Hepatitis C virus [3]): 0.7
- CI (Hepatitis C virus [4]): 0.89
- CI (Hepatitis C virus [5]): 0.82
- CI (Hepatitis C virus [6]): 0.98
- CI (Hepatitis C virus [7]): 1.84
- CI (Hepatitis C virus [8]): 0.67
- CI (Hepatitis C virus [9]): 1.31
- CI (Hepatitis C virus [10]): 0.9
- CI (Hepatitis C virus [11]): 0.57
- CI (Hepatitis C virus [12]): 0.6
- CI (Hepatitis C virus [13]): 1.2
- CI (Hepatitis C virus [14]): 1
- CI (Hepatitis C virus [15]): 0.74
- CI (Hepatitis C virus [16]): 1.22
- EC50 (Hepatitis C virus [17]): 14 nM
- CI (Hepatitis C virus [18]): 1.31
- CI (Hepatitis C virus [19]): 0.88
- CI (Hepatitis C virus [20]): 1.16
- CI (Hepatitis C virus [21]): 0.82
- EC50 (Hepatitis C virus [22]): 16 nM
- CI (Hepatitis C virus [23]): 1.2
- CI (Hepatitis C virus [24]): 0.82
- CI (Hepatitis C virus [25]): 0.54
- CI (Hepatitis C virus [26]): 0.68
- CI (Hepatitis C virus [27]): 0.62
- CI (Hepatitis C virus [28]): 0.64
- EC50 (Hepatitis C virus [29]): 27100 nM
